# High-throughput results as filed in PubChem BioAssay.
# Most compounds without a hit are left out; they make up all but 4.1% or so of the library.
# Apaf1 inhib: blocks human Apaf-1 apoptosome activity. O14727. reconstituted apoptosome caspase-3 activity, DEVD-Rh110 fluorescence. inhibition, % at 20 µM. 0.71% of 330,000 active. AID 489030; active = inhibition of at least 40% at 20 µM
#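 System: Apoptosome proteins | Medium: Hepes pH 7.5 with detergent and BSA | Also added: Cytochrome c trigger plus (Z-DEVD)2-Rh110 caspase-3 substrate | Incubation: 30 min compound preincubation, 50 min activation, room temperature | Detection: Rhodamine 110 fluorescence at Ex 480/Em 540 nm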
# UBC13 inh: human UBC13 polyubiquitination inhibition; 0.47% of 330,000 active; UBC13 polyubiquitin chain formation, TR-FRET; P61088; inhibition, % at 20 µM; in the data active = inhibition above about 45%, passing the limit was not always enough
# Target sequence (P61088 whole entry, looked up): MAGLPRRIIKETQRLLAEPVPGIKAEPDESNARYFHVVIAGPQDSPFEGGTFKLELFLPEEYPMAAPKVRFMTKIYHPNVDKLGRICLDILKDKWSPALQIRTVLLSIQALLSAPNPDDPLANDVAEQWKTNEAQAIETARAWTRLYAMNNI
# UPR CHOP act: apoptotic UPR (CHOP) activation | activation, % at 10 µM | AID 449763 | 0.34% of 330,000 active | CHO-CHOP luciferase reporter, luminescence; percent of tunicamycin response over DMSO baseline;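 active = at 10 µM dose, activation of 40% or more, normalized to positive control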
#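 System: CHO-CHOP luciferase reporter cell line | Buffer or medium: F12 medium containing 10% fetal bovine serum | Doses: One dose, 10 µM in 0.5% DMSO | Times: 6 h compound exposure at 37 °C after overnight seeding | Signal: Luciferase luminescence | Read-out: % activation vs tunicamycin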
# XBP1 UPR activ: adaptive UPR (XBP1) activation; CHO-XBP1 luciferase reporter, IRE1-XBP1 UPR activation, luminescence; percent of tunicamycin response, DMSO as zero; activation, % at 20 µM; 0.33% of 330,000 active;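 active = versus positive control, 20 µM dose yields 30% or more activation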
#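 Test system: CHO-XBP1 luciferase reporter cells | Buffer or medium: Serum-containing F12 medium, 10% FBS | Schedule: 6 h compound exposure at 37 °C, 5% CO2 | Detection: Steady-Glo luciferase glow luminescence, 10 min after reagent addition | Read-out basis: Activation, % of tunicamycin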
# Mdm2-MdmX inh: disrupts the human Mdm2-MdmX interaction. SaOS-2 split-luciferase Mdm2/MdmX complementation, luminescence. inhibition, % at 8 µM. 3% of 330,000 active. AID 485346;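 active = inhibition of at least 50% at 8 µM in the primary screen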
# Mdm2-MdmX conf: confirmation of human Mdm2/MdmX interaction inhibitors | shares compounds with Mdm2-MdmX inh | Mdm2-MdmX binding, luminescent assay | inhibition, % at 8 µM | 55% of 10,000 active; in the data active = inhibition above about 40%
# Full FLuc ctr: inhibits full-length luciferase, flagging false Mdm2/MdmX hits; 77% of 6,200 active; shares compounds with Mdm2-MdmX inh; inhibition, % at 8 µM; SaOS-2 full-length luciferase counterscreen, luminescence;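 active = mean inhibition at 8 µM reaching about 37%, which flags the compound as non-specific, limit read from the data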;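 also: p53-null SaOS-2 cells with luciferase driven by a doxycycline-inducible promoter; compound on cells about two nights before reading with doxycycline added after day one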
# A number is an active result; . = inactive; / = no result given.
SMILES,Apaf1 inhib,UBC13 inh,UPR CHOP act,XBP1 UPR activ,Mdm2-MdmX inh,Mdm2-MdmX conf,Full FLuc ctr
COC(=O)c1ccccc1NC(=O)c1cc(-c2ccco2)on1,.,.,.,.,.,/,/
O=C(NC(NC(=S)Nc1ccccc1)C(Cl)(Cl)Cl)c1cccc(Cl)c1 (configuration not stated),.,.,.,.,93,46,66
Cc1ccc(/C=C2\SC(=S)N(CCCC(=O)NNC(=O)c3ccccc3O)C2=O)cc1,.,.,.,.,.,/,/
O=C(c1ccc(Cl)c(Cl)c1)N1CCC(=O)N(C(COCc2ccc(Cl)cc2)Cc2ccccc2)CC1 (configuration not stated),.,.,.,.,52,.,/
COc1ccccc1OCC(=O)Nc1nc2c(s1)CCCC2,.,.,.,.,51,59,83
O=S(c1ccc2ccccc2c1)c1cnns1 (configuration not stated),.,.,.,.,57,.,/
C(=C\c1ccccc1)/CSc1nnc(-c2ccccn2)n1Cc1ccco1,.,.,.,.,59,49,87
CCn1c(=O)cc(SCC(=O)N(C)Cc2ccccc2)c2ccccc21,.,.,.,.,51,.,/
COc1ccc(-c2csc(NC(=O)CCN3C(=O)C4CC=CCC4C3=O)n2)cc1OC (configuration not stated),.,.,.,.,.,/,/
O=C(CCCN1C(=O)/C(=C\c2ccccc2)SC1=S)Nc1ccc(O)cc1,.,.,.,.,99,100,.
C[C@H](CO)N1C[C@H](C)[C@H](CN(C)Cc2ccc(-c3ccccc3)cc2)Oc2ccc(NS(=O)(=O)c3ccccc3)cc2CC1=O,.,.,.,.,85,.,/
CN(C)CCNC(=O)COc1ccc(C23CC4CC(CC(C4)C2)C3)cc1,.,.,.,.,66,.,/
O=C(OCCNc1nc(-c2ccccc2)nc2ccccc12)c1cccnc1,.,.,.,.,.,/,/
O=c1c2cccnc2[nH]c(=S)n1CCCN1CCN(c2ccccc2F)CC1,.,.,.,.,.,/,/
O=C(NCC1COc2ccccc2O1)c1ccc(NC(=O)C(c2ccccc2)c2ccccc2)cc1 (configuration not stated),.,.,.,.,62.9,45.3,55.4
O=[N+]([O-])CC(=Nc1ccc(Cl)cc1)N/N=C\c1oc(O)c2ccccc12,.,.,.,.,.,/,/
Cc1cccc(NC(=O)Cn2c(O)c(N=NC(N)=S)c3ccccc32)c1,.,.,.,.,.,/,/
COc1ccc2[nH]c(=O)c(CN(c3ccccc3OC)S(=O)(=O)c3ccccc3)cc2c1,.,.,.,.,60,.,89
Cc1ccccc1Nc1nnc(SCC(=O)NC(=O)Nc2ccc3c(c2)OCCO3)s1,.,.,.,.,.,/,/
C=CCn1c[n+](CC(=O)c2ccc(Br)s2)c2ccccc21,.,.,.,.,.,/,/
Cc1cc[n+](Cc2ccccc2)c(N)c1,.,.,.,.,.,/,/
COc1ccc(C2=NN(C(=O)/C=C/c3ccccc3)C(c3ccccc3)C2)c(OC(C)=O)c1 (configuration not stated),.,.,.,.,58.2,.,/
CCOC(=O)N=Nc1c(O)n(CC(=O)OC)c2ccccc12,.,.,.,.,.,/,/
COc1cc(NC(C)=O)ccc1-c1cc2ccccc2oc1=O,.,.,.,.,.,/,/
Fc1ccc(-c2nn(-c3ccccc3)cc2CNCc2ccccc2)cc1,.,.,.,.,.,/,/
SMILES,Apaf1 inhib,UBC13 inh,UPR CHOP act,XBP1 UPR activ,Mdm2-MdmX inh,Mdm2-MdmX conf,Full FLuc ctr
Oc1ccc(C[C@H]2CNCCN2CCC23CC4CC(CC(C4)C2)C3)cc1,.,.,.,.,58,.,/
COC(=O)CNC(=O)COC(=O)/C=C/c1ccc2ccccc2n1,.,.,.,.,.,/,/
COc1ccc(NC(=O)c2cc3c(=O)n(C)c4ccccc4c3n2C)cc1OC,.,.,.,.,59,.,/
COc1ccc(N2CCN(C(=O)C3CCN(C(=O)c4cccc(Cl)c4)CC3)CC2)cc1,.,.,.,.,.,/,/
Cn1c2ccccc2c(=O)c2ccc(C#CC3(O)CCCCC3)cc21,.,.,.,.,83,75,146
CNC(=O)c1nnsc1S(=O)(=O)c1ccc(Cl)cc1,.,.,.,.,95.9,100.2,51.2
O=C(NCCN1CCOCC1)/C(=C/c1ccco1)NC(=O)c1ccccc1,.,.,.,.,.,/,/
Oc1c(Cl)cc(Cl)cc1C=Nc1ccc(Br)cc1,.,.,.,.,92,52,60
COc1ccc(OCC(=O)N(C)CC2COc3ccccc3O2)cc1 (configuration not stated),.,.,.,.,.,/,/
Cc1cccc(N2CCN(C(=O)C3CCN(c4ncnc5c4nc4n5CCCCC4)CC3)CC2C)c1 (configuration not stated),.,.,.,.,60.5,50.0,61.4
CCOCCCNC(=O)c1cc2c(s1)-c1ccccc1SC2,.,.,.,.,.,/,/
CCOc1ccccc1C(=O)N/N=C/c1coc2ccc(Cl)cc2c1=O,.,.,.,.,82,85,.
Cc1ccc(NC(=O)C2CCCN(S(=O)(=O)c3c(C)noc3C)C2)c(Br)c1 (configuration not stated),.,.,.,.,.,/,/
O=C(CN1c2ccccc2Sc2ccccc21)NNC(=O)Nc1ccc(Cl)cc1,.,.,.,.,54,.,54
CC[C@]1(C(=O)OC)[C@H]2C(=O)N(Cc3ccccc3)C(=O)[C@H]2[C@H]2CN=C(SC)N21,.,/,.,.,.,/,/
Cn1nc(C(F)(F)F)c(/C=N/OC(=O)c2ccccc2)c1Sc1ccc(Cl)cc1,.,.,.,.,51,.,/
C/C(=N\NC(=O)C1CCCN(S(=O)(=O)c2ccccc2)C1)c1ccccn1 (configuration not stated),.,.,.,.,70,59,.
COc1cc(-c2nc3cnccn3c2Nc2ccc(C(C)C)cc2)ccc1O,.,.,.,.,.,/,/
CN(Cc1ccco1)c1ncnc2ccc(-c3ccc4c(ccn4C)c3)cc12,.,.,.,.,50.6,53.1,65.8
COc1ccc(N2CC(C(=O)N/N=C/c3c[nH]c4ccccc34)CC2=O)cc1 (configuration not stated),.,.,.,.,.,/,/
CCN(CC)CCCCCCCCOC(=O)c1cc(OC)c(OC)c(OC)c1,.,.,.,.,50,.,/
Cc1ccc(C(=O)CCc2ccc(N)cc2)cc1,.,.,.,.,.,/,/
O=C(CCCN1C(=O)/C(=C\c2ccccc2)SC1=S)Nc1cccc(C(=O)O)c1,.,.,.,.,.,/,/
Cc1ccc2nsnc2c1NC(=O)Cc1ccc(Cl)cc1,.,.,.,.,.,/,/
CC(=O)NC(c1ccc2ccccc2c1)c1ccc2cccnc2c1O (configuration not stated),.,.,.,.,86,90,.
